Laboratory results published in ChEMBL document CHEMBL4130482, “Synthesis and Antimicrobial Evaluation of Fire Ant Venom Alkaloid Based 2-Methyl-6-alkyl-Δ1,6-piperideines” (J Nat Prod, 2017).
Converted amounts (≈) assume the structure as drawn. The source made the active and inactive calls. The rule behind the calls is not given here.

Columns and labels:
Trypanosoma brucei = assay: Antitrypanosomal activity against trypomastigote form of Trypanosoma brucei after 72 hrs by Alamar blue assay; assay type: functional, organism-based
How it was run: (§1)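 Alamar Blue viability assay on L. donovani promastigotes, axenic amastigotes, THP1-cell amastigotes, and T. brucei trypomastigotes. Organisms at 2 × 10^6 cells/mL were exposed to serially diluted compounds for 72 h at 26 °C. IC50 and IC90 were determined. Test compounds were run up to 10 μg/mL. Values are means with standard deviations from two independent experiments, each in duplicate.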

Aspergillus fumigatus = assay: Antimicrobial activity against Aspergillus fumigatus ATCC 204305 at 20 ug/ml after 48 hrs by CLSI method; assay type: functional, organism-based
Staphylococcus aureus = assay: Antimicrobial activity against methicillin-resistant Staphylococcus aureus ATCC 1708 at 20 ug/ml by CLSI method; assay type: functional, organism-based
Escherichia coli = assay: Antimicrobial activity against Escherichia coli ATCC 2452 at 20 ug/ml by CLSI method; assay type: functional, organism-based
Pseudomonas aeruginosa = assay: Antimicrobial activity against Pseudomonas aeruginosa ATCC 2108 at 20 ug/ml by CLSI method; assay type: functional, organism-based
Candida albicans [1] = assay: Antimicrobial activity against Candida albicans ATCC 90028 after 48 hrs by CLSI method; assay type: functional, organism-based
How it was run: (§2)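 Antifungal susceptibility was tested by a modified CLSI (formerly NCCLS) broth method. Strains were C. neoformans ATCC 90113, C. albicans ATCC 90028, and A. fumigatus ATCC 204305, obtained from ATCC. Amphotericin B served as the positive control.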

Enterococcus faecium [2] = assay: Antimicrobial activity against vancomycin-resistant Enterococcus faecium ATCC 700221 by CLSI method; assay type: functional, organism-based
How it was run: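 VRE E. faecium ATCC 700221 strain, tested by a modified CLSI susceptibility method. Methicillin and vancomycin served as positive controls. The read-outs were 50% growth inhibition (IC50) and minimum inhibitory concentration (MIC).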

Leishmania donovani [3] = assay: Antileishmanial activity against amastigote form of Leishmania donovani infected in human THP1 cells after 72 hrs by Alamar blue assay; assay type: functional, organism-based; details: THP-1, 72 h; how it was run: as §1
[4] = (§3) Cytotoxicity against human THP1 cells; assay type: cell-based, THP-1; details: human, THP-1 cells
How it was run: (§4)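 Human THP-1 cells were exposed to test compounds at up to 10 μg/mL. Values are from two independent experiments, each with two replicates.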

THP-1 = assay: as §3; assay type: cell-based; details: Homo sapiens, THP-1; how it was run: as §4
Leishmania donovani [5] = assay: Antileishmanial activity against […] amastigote form of Leishmania donovani after 72 hrs by Alamar blue assay; assay type: functional, organism-based; how it was run: as §1
Cryptococcus neoformans = assay: Antimicrobial activity against Cryptococcus neoformans ATCC 90113 after 72 hrs by CLSI method; assay type: functional, organism-based; details: ATCC 90113, 72 h; how it was run: as §2
Leishmania donovani [6] = assay: Antileishmanial activity against promastigote form of Leishmania donovani after 72 hrs by Alamar blue assay; assay type: functional, organism-based; how it was run: as §1
Enterococcus faecium [7] = assay: Antimicrobial activity against vancomycin-resistant Enterococcus faecium ATCC 700221 at 20 ug/ml by CLSI method; assay type: functional, organism-based
Candida albicans [8] = assay: Antimicrobial activity against Candida albicans ATCC 90028 at 20 ug/ml after 48 hrs by CLSI method; assay type: functional, organism-based
Enterococcus faecium [9] = assay: Antimicrobial activity against vancomycin-resistant Enterococcus faecium ATCC 700221 at 2 ug/ml by CLSI method; assay type: functional, organism-based

Compound	IC50 (Trypanosoma brucei)	IC90 (Trypanosoma brucei)	Activity (Aspergillus fumigatus)	Activity (Staphylococcus aureus)	Activity (Escherichia coli)	Activity (Pseudomonas aeruginosa)	IC50 (Candida albicans [1]; ATCC 90028, 48 h)	MIC (Candida albicans [1]; ATCC 90028, 48 h)	IC50 (Leishmania donovani [3])	IC90 (Leishmania donovani [3])	IC90 [4]	IC50 (THP-1)	IC50 (Leishmania donovani [5])	IC90 (Leishmania donovani [5])	IC50 (Cryptococcus neoformans)	MIC (Cryptococcus neoformans)	IC50 (Leishmania donovani [6])	IC90 (Leishmania donovani [6])	Activity (Enterococcus faecium [7])	also measured
NCCCC(N)(C(=O)O)C(F)F (configuration not stated) [EFLORNITHINE]	6.1 µg/mL (≈ 33.5 µM)	12.1 µg/mL (≈ 66.4 µM)																		
CCCCCCCCCCCCCCCC1=NC(C)CCC1 (configuration not stated)	2.7 µg/mL (≈ 8.78 µM)	3.6 µg/mL (≈ 11.7 µM)	inactive	inactive	inactive	inactive	12.4 µg/mL (≈ 40.3 µM)	20 µg/mL (≈ 65 µM)	3.1 µg/mL (≈ 10.1 µM)	> 10 µg/mL	> 10 µg/mL	> 10 µg/mL	> 10 µg/mL	> 10 µg/mL	6.6 µg/mL (≈ 21.5 µM)	10 µg/mL (≈ 32.5 µM)	5.7 µg/mL (≈ 18.5 µM)	7.9 µg/mL (≈ 25.7 µM)		IC50 (Enterococcus faecium [2]): 19.4 µg/mL (≈ 63.1 µM); MIC (Enterococcus faecium [2]): 20 µg/mL (≈ 65 µM)
CCCCCCCCCCCCCCC1=NC(C)CCC1 (configuration not stated)	4 µg/mL (≈ 13.6 µM)	6.8 µg/mL (≈ 23.2 µM)	inactive	inactive	inactive	inactive	17.1 µg/mL (≈ 58.3 µM)		3.4 µg/mL (≈ 11.6 µM)	8.8 µg/mL (≈ 30 µM)	> 10 µg/mL	> 10 µg/mL	> 10 µg/mL	> 10 µg/mL	8.3 µg/mL (≈ 28.3 µM)	13.3 µg/mL (≈ 45.3 µM)	6.7 µg/mL (≈ 22.8 µM)	9 µg/mL (≈ 30.7 µM)	inactive	MIC (Candida albicans [1]): inactive
CCCCCCCCCCCCCCCCC1=NC(C)CCC1 (configuration not stated)	3.5 µg/mL (≈ 10.9 µM)	6.5 µg/mL (≈ 20.2 µM)	inactive	inactive	inactive	inactive			> 10 µg/mL	> 10 µg/mL	> 10 µg/mL	> 10 µg/mL	> 10 µg/mL	> 10 µg/mL	9.9 µg/mL (≈ 30.8 µM)	20 µg/mL (≈ 62.2 µM)	5 µg/mL (≈ 15.5 µM)	8.3 µg/mL (≈ 25.8 µM)	inactive	Activity (Candida albicans [8]): inactive
C[C@@H]1[C@H](O)[C@@H](C)/C=C/C=C/C=C/C=C/C=C/C=C/C=C/[C@H](O[C@@H]2O[C@H](C)[C@@H](O)[C@H](N)[C@@H]2O)C[C@@H]2O[C@](O)(C[C@@H](O)C[C@@H](O)[C@H](O)CC[C@@H](O)C[C@@H](O)CC(=O)O[C@H]1C)C[C@H](O)[C@H]2C(=O)O [AMPHOTERICIN B]							< 0.1 µg/mL	0.1 µg/mL (≈ 0.108 µM)	0.2 µg/mL (≈ 0.216 µM)	0.4 µg/mL (≈ 0.433 µM)	> 2 µg/mL	> 2 µg/mL	0.9 µg/mL (≈ 0.974 µM)	1.4 µg/mL (≈ 1.52 µM)	< 0.1 µg/mL	0.1 µg/mL (≈ 0.108 µM)	0.2 µg/mL (≈ 0.216 µM)	0.5 µg/mL (≈ 0.541 µM)		Activity (Enterococcus faecium [9]): inactive
